Source: ChEMBL document CHEMBL3526063, “Metabolism and pharmacokinetics of JM6 in mice: JM6 is not a prodrug for Ro-61-8048” (Drug Metab Dispos, 2012)

How the values were obtained:
Mus musculus [1] = test: Dose normalised Cmax in C57BL/6N mouse treated with JM6 (containing <0.4% Ro-61-8048) at 9.5 mg/kg, po and Ro-61-8048 at 0.05 mg/kg, po drugs administered via gavage by LC-MS/MS analysis; format: ADME, organism-based; conditions: in vivo, in the assay text read “0.5 mg/kg” for “0.05 mg/kg”
Outline: (§1)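 Male C57BL/6N mice were dosed by oral gavage at 10 mL/kg with a fine suspension in 10% hydroxypropyl-β-cyclodextrin in 50 mM phosphate buffer, pH 7. Plasma was taken at non-serial time points (n=3 per time point), extracted with 0.1% formic acid in acetonitrile containing diclofenac as internal standard, and quantified by UPLC-MS/MS. Composite non-compartmental parameters came from mean concentrations; AUClast by linear trapezoid, kel from at least three terminal points.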

[2] = Tmax in C57BL/6N mouse treated with JM6 (containing <0.4% Ro-61-8048) at 9.5 mg/kg, po and Ro-61-8048 at 0.05 mg/kg, po drugs administered via gavage by LC-MS/MS analysis; format: ADME, organism-based; conditions: in vivo, in the assay text read “0.5 mg/kg” for “0.05 mg/kg”
Outline: (§2)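 Male C57BL/6N mice dosed by oral gavage (10 mL/kg) as fine suspensions in 10% hydroxypropyl-β-cyclodextrin in 50 mM phosphate buffer pH 7; dose formulations verified by LC-MS/MS. Plasma analysed by LC-MS/MS; composite non-compartmental parameters from mean concentrations (n=3 per time point), C0 set to zero. %F = dose-normalised po AUCinf over dose-normalised iv AUCinf, only within linear range.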

[3] = Half life in C57BL/6N mouse treated with JM6 (containing <0.4% Ro-61-8048) at 9.5 mg/kg, po and Ro-61-8048 at 0.05 mg/kg, po drugs administered via gavage by LC-MS/MS analysis; format: ADME, organism-based; conditions: in vivo, in the assay text read “0.5 mg/kg” for “0.05 mg/kg”; outline: as §1
[4] = AUClast in C57BL/6N mouse treated with JM6 (containing <0.4% Ro-61-8048) at 9 mg/kg, po and Ro-61-8048 at 1 mg/kg, po drugs administered via gavage by LC-MS/MS analysis; format: ADME, organism-based; set-up: dose 9 mg/kg, time 0 - last, route oral; conditions: plasma; outline: as §1
[5] = AUC(infinity) in C57BL/6N mouse treated with JM6 (containing <0.4% Ro-61-8048) at 9 mg/kg, po and Ro-61-8048 at 1 mg/kg, po drugs administered via gavage by LC-MS/MS analysis; format: ADME, organism-based; set-up: dose 9 mg/kg, time infinity, route oral; conditions: plasma; outline: as §1
Mus musculus [6] = test: Dose normalised AUC in C57BL/6N mouse treated with JM6 (containing <0.4% Ro-61-8048) at 9 mg/kg, po and Ro-61-8048 at 1 mg/kg, po drugs administered via gavage by LC-MS/MS analysis; format: ADME, organism-based; conditions: in vivo; outline: as §1
Mus musculus [7] = test: Dose normalised Cmax in C57BL/6N mouse treated with JM6 (containing <0.4% Ro-61-8048) at 9 mg/kg, po and Ro-61-8048 at 1 mg/kg, po drugs administered via gavage by LC-MS/MS analysis; format: ADME, organism-based; conditions: in vivo; outline: as §1
[8] = Tmax in C57BL/6N mouse treated with JM6 (containing <0.4% Ro-61-8048) at 9 mg/kg, po and Ro-61-8048 at 1 mg/kg, po drugs administered via gavage by LC-MS/MS analysis; format: ADME, organism-based; conditions: in vivo; outline: as §2
[9] = Half life in C57BL/6N mouse treated with JM6 (containing <0.4% Ro-61-8048) at 9 mg/kg, po and Ro-61-8048 at 1 mg/kg, po drugs administered via gavage by LC-MS/MS analysis; format: ADME, organism-based; conditions: in vivo; outline: as §1
[10] = AUClast in C57BL/6N mouse treated with JM6 (containing <0.4% Ro-61-8048) at 10 mg/kg, po and Ro-61-8048 at 0.05 mg/kg, po drugs administered via gavage by LC-MS/MS analysis; format: ADME, organism-based; set-up: dose 10 mg/kg, time 0 - last, route oral; conditions: plasma; outline: as §1
[11] = AUC(infinity) in C57BL/6N mouse treated with JM6 (containing <0.4% Ro-61-8048) at 10 mg/kg, po and Ro-61-8048 at 0.05 mg/kg, po drugs administered via gavage by LC-MS/MS analysis; format: ADME, organism-based; set-up: dose 10 mg/kg, route oral, time infinity; conditions: plasma; outline: as §1
[12] = Tmax in C57BL/6N mouse treated with JM6 (containing <0.4% Ro-61-8048) at 10 mg/kg, po and Ro-61-8048 at 0.05 mg/kg, po drugs administered via gavage by LC-MS/MS analysis; format: ADME, organism-based; conditions: in vivo; outline: as §2
[13] = Half life in C57BL/6N mouse treated with JM6 (containing <0.4% Ro-61-8048) at 10 mg/kg, po and Ro-61-8048 at 0.05 mg/kg, po drugs administered via gavage by LC-MS/MS analysis; format: ADME, organism-based; conditions: in vivo; outline: as §1
[14] = Apparent permeability from basolateral to apical side in MDCK2 cells at 10 uM after 1 hr by LC-MS/MS analysis; format: ADME, cell-based, Canis lupus familiaris, MDCK-II; conditions: dog
Outline: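 MDCKII wild-type or MDR1 monolayers were grown 3 days on Transwells after seeding at 2×10^5 cells/well. Compound at 10 µM in HBSS with 25 mM HEPES, pH 7.4, was added apically or basolaterally in duplicate, with Lucifer Yellow as an integrity marker (wells above 100 nm/s rejected).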

MDR1 = test: Efflux ratio of permeability from basolateral to apical side over apical to basolateral side in MDCK2-MDR1 cells at 10 uM after 1 hr by LC-MS/MS analysis; format: ADME, cell-based, Canis lupus familiaris; conditions: dog, MDCK-MDR1
Outline: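 MDCKII wild-type and MDR1 cells grown on Transwells 3 days at 2×10^5 cells/well. Compound 10 μM in HBSS with 25 mM HEPES pH 7.4, added apical or basolateral in duplicate, 1 h at 37 °C. Lucifer Yellow monitored monolayer integrity; wells above 100 nm/s rejected. Both chambers sampled, LC-MS/MS; Papp A>B and B>A, ratio B>A:A>B.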

Mus musculus [15] = test: Dose normalised AUC in C57BL/6N mouse treated with JM6 (containing <0.4% Ro-61-8048) at 9.5 mg/kg, po and Ro-61-8048 at 0.05 mg/kg, po drugs administered via gavage by LC-MS/MS analysis; format: ADME, organism-based; conditions: in vivo, in the assay text read “0.5 mg/kg” for “0.05 mg/kg”; outline: as §1
Mus musculus [16] = test: Dose normalised AUC in C57BL/6N mouse treated with JM6 (containing <0.4% Ro-61-8048) at 25 mg/kg, po and Ro-61-8048 at 0.05 mg/kg, po drugs administered via gavage by LC-MS/MS analysis; format: ADME, organism-based; conditions: in vivo; outline: as §1
Mus musculus [17] = test: Dose normalised Cmax in C57BL/6N mouse treated with JM6 (containing <0.4% Ro-61-8048) at 25 mg/kg, po and Ro-61-8048 at 0.05 mg/kg, po drugs administered via gavage by LC-MS/MS analysis; format: ADME, organism-based; conditions: in vivo; outline: as §1
Mus musculus [18] = test: Dose normalised Cmax in C57BL/6N mouse treated with JM6 (containing <0.4% Ro-61-8048) at 50 mg/kg, po and Ro-61-8048 at 0.05 mg/kg, po drugs administered via gavage by LC-MS/MS analysis; format: ADME, organism-based; conditions: in vivo; outline: as §1
[19] = Hepatic extraction ratio in mouse Hepatocyte at 1 uM after 10 to 90 mins by LC-MS/MS analysis; format: ADME, cell-based; conditions: hepatocytes, read-out: ERH
[20] = Hepatic extraction ratio in human Hepatocyte at 1 uM after 10 to 90 mins by LC-MS/MS analysis; format: ADME, cell-based; conditions: hepatocytes, read-out: ERH

## COc1ccc(S(=O)(=O)Nc2nc(-c3cccc([N+](=O)[O-])c3)cs2)cc1OC
Mus musculus [1]
  Cmax/dose: 18 µM
[2]
  Tmax: 30 min
[3]
  half-life: 414 min
[4]
  AUC(0-t): 110 µM·h
[5]
  AUC(0-inf): 110 µM·h
Mus musculus [6]
  AUC/dose: 140000 nM·kg·h/mg
Mus musculus [7]
  Cmax/dose: 21 µM
[8]
  Tmax: 30 min
[9]
  half-life: 264 min
[10]
  AUC(0-t): 4.9 µM·h
[11]
  AUC(0-inf): 5.2 µM·h
[12]
  Tmax: 60 min
[13]
  half-life: 348 min
[14]; MDCK
  Papp B→A at 1 h, 10 µM: 13 ×10⁻⁶ cm/s
MDR1
  efflux ratio at 1 h, 10 µM: 3.2
Mus musculus [15]
  AUC/dose: 110000 nM·kg·h/mg
Mus musculus [16]
  AUC/dose: 180000 nM·kg·h/mg
Mus musculus [17]
  Cmax/dose: 16 µM
Mus musculus [18]
  Cmax/dose: 160 µM
[19]
  hepatic extraction ratio at 1 µM: < 0.5
[20]
  hepatic extraction ratio at 1 µM: 0.8

## COc1ccc(S(=O)(=O)Nc2nc(-c3cccc([N+](=O)[O-])c3)c(CN3CCCCC3)s2)cc1OC
Mus musculus [1]
  Cmax/dose: 0.15 µM
[2]
  Tmax: 30 min
[3]
  half-life: 54 min
[4]
  AUC(0-t): 1.1 µM·h
[5]
  AUC(0-inf): 1.1 µM·h
Mus musculus [6]
  AUC/dose: 130 nM·kg·h/mg
Mus musculus [7]
  Cmax/dose: 0.11 µM
[8]
  Tmax: 30 min
[9]
  half-life: 42 min
[10]
  AUC(0-t): 1.3 µM·h
[11]
  AUC(0-inf): 1.3 µM·h
[12]
  Tmax: 30 min
[13]
  half-life: 42 min
[14]; mdck-ii, 1 h, 10 µM
  Papp: 0.53 ×10⁻⁶ cm/s
MDR1
  efflux ratio at 1 h, 10 µM: 60
Mus musculus [15]
  AUC/dose: 160 nM·kg·h/mg
Mus musculus [16]
  AUC/dose: 190 nM·kg·h/mg
Mus musculus [17]
  Cmax/dose: 0.14 µM
Mus musculus [18]
  Cmax/dose: 0.19 µM
[19]
  hepatic extraction ratio at 1 µM: 0.83
[20]
  hepatic extraction ratio at 1 µM: 0.67
